What was measured:
Format in all cases: functional
[1] = test system: HCT-116; experiment: Growth inhibition of human HCT116 cells at 10 uM after 48 hrs by sulforhodamine B assay relative to control; conditions: HCT-116, 48 h, read-out: GI
Procedure, shortened: (§1)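 NCI-60 single-dose screen at 10 μM for 48 h. Percent growth inhibition was measured by sulforhodamine B staining of cellular protein.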

[2] = test system: HOP-92; experiment: Growth inhibition of human HOP92 cells after 48 hrs by sulforhodamine B assay; conditions: HOP-92, 48 h
Procedure, shortened: (§2)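 NCI-60 panel screen. Cells were exposed for 48 h at five concentrations between 10 nM and 100 μM. Cellular protein was read by sulforhodamine B staining, and GI50 and total growth inhibition (TGI) concentrations were derived.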

[3] = test system: SK-MEL-2; experiment: Growth inhibition of human SK-MEL-2 cells at 10 uM after 48 hrs by sulforhodamine B assay relative to control; conditions: SK-MEL-2, 48 h, read-out: GI
Procedure, shortened: (§3)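 NCI-60 human cancer cell line screen, single-dose pass: cells exposed to 10 μM for 48 h. Cellular protein content read out by sulforhodamine B staining, and growth inhibition expressed relative to untreated control.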

[4] = test system: Hs-578T; experiment: Growth inhibition of human Hs 578T cells at 10 uM after 48 hrs by sulforhodamine B assay relative to control; conditions: read-out: GI; procedure, shortened: as §1
[5] = test system: SK-MEL-5; experiment: Growth inhibition of human SK-MEL-5 cells after 48 hrs by sulforhodamine B assay; conditions: SK-MEL-5, 48 h
Procedure, shortened: (§4)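 NCI-60 panel follow-up: five concentrations from 10 nM to 100 μM, 48 h exposure. Growth read by sulforhodamine B protein staining. GI50 derived from the concentration-response, with the concentration for total growth inhibition (TGI) also recorded when below 100 μM.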

[6] = test system: OVCAR-5; experiment: Growth inhibition of human OVCAR5 cells after 48 hrs by sulforhodamine B assay; conditions: OVCAR-5, 48 h; procedure, shortened: as §4
[7] = test system: SNB-19; experiment: Growth inhibition of human SNB19 cells at 10 uM after 48 hrs by sulforhodamine B assay relative to control; conditions: SNB-19, 48 h, read-out: GI; procedure, shortened: as §3
[8] = test system: T47D; experiment: Growth inhibition of human T47D cells after 48 hrs by sulforhodamine B assay
Procedure, shortened: (§5)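 NCI-60 panel cells treated at five concentrations from 10 nM to 100 μM for 48 h. Read-out by sulforhodamine B protein stain. GI50 and total growth inhibition (TGI, if below 100 μM) taken from the concentration-response data.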

[9] = test system: MCF7; experiment: Growth inhibition of human MCF7 cells at 10 uM after 48 hrs by sulforhodamine B assay relative to control; conditions: MCF7, 48 h, read-out: GI; procedure, shortened: as §1
[10] = test system: OVCAR-4; experiment: Growth inhibition of human OVCAR4 cells at 10 uM after 48 hrs by sulforhodamine B assay relative to control; conditions: OVCAR-4, 48 h, read-out: GI; procedure, shortened: as §3
[11] = test system: PC-3; experiment: Growth inhibition of human PC3 cells at 10 uM after 48 hrs by sulforhodamine B assay relative to control; conditions: PC-3, 48 h, read-out: GI; procedure, shortened: as §3
[12] = test system: MDA-MB-435; experiment: Growth inhibition of human MDA-MB-435 cells after 48 hrs by sulforhodamine B assay; conditions: MDA-MB-435, 48 h; procedure, shortened: as §2
[13] = test system: T47D; experiment: Growth inhibition of human T47D cells at 10 uM after 48 hrs by sulforhodamine B assay relative to control; conditions: read-out: GI
Procedure, shortened: (§6)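 NCI-60 human cancer cell line screen, single dose of 10 μM for 48 h. Cellular protein content read by sulforhodamine B staining; growth inhibition expressed relative to untreated control.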

[14] = test system: IGROV-1; experiment: Growth inhibition of human IGROV1 cells after 48 hrs by sulforhodamine B assay; conditions: IGROV-1, 48 h; procedure, shortened: as §2
[15] = test system: NCI-H322M; experiment: Growth inhibition of human NCI-H322M cells after 48 hrs by sulforhodamine B assay; procedure, shortened: as §4
[16] = test system: MDA-MB-231; experiment: Growth inhibition of human MDA-MB-231 cells at 10 uM after 48 hrs by sulforhodamine B assay relative to control; conditions: MDA-MB-231, 48 h, read-out: GI; procedure, shortened: as §1
[17] = test system: RPMI-8226; experiment: Growth inhibition of human RPMI8226 cells after 48 hrs by sulforhodamine B assay; conditions: RPMI-8226, 48 h; procedure, shortened: as §4
[18] = test system: SF-295; experiment: Growth inhibition of human SF295 cells at 10 uM after 48 hrs by sulforhodamine B assay relative to control; conditions: SF-295, 48 h, read-out: GI; procedure, shortened: as §3
[19] = test system: SW-620; experiment: Growth inhibition of human SW620 cells at 10 uM after 48 hrs by sulforhodamine B assay relative to control; conditions: SW-620, 48 h, read-out: GI; procedure, shortened: as §6
[20] = test system: RXF 393; experiment: Growth inhibition of human RXF393 cells after 48 hrs by sulforhodamine B assay; conditions: RXF 393, 48 h; procedure, shortened: as §4
[21] = test system: A549; experiment: Growth inhibition of human A549/ATCC cells at 10 uM after 48 hrs by sulforhodamine B assay relative to control; conditions: A549, 48 h, read-out: GI; procedure, shortened: as §1
[22] = test system: SK-OV-3; experiment: Growth inhibition of human SKOV3 cells after 48 hrs by sulforhodamine B assay; conditions: SK-OV-3, 48 h; procedure, shortened: as §4
[23] = test system: A498; experiment: Growth inhibition of human A498 cells after 48 hrs by SRB assay; conditions: A498, 48 h
Procedure, shortened: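 In-house assay. Cells were seeded into 96-well plates at a density for exponential growth and treated with a concentration range for 48 h. They were then fixed in 10% (w/v) TCA and stained with sulforhodamine B. The 50% growth-inhibitory concentration relative to control cells was calculated as the mean of three repeats ± standard deviation.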

[24] = test system: A498; experiment: Growth inhibition of human A498 cells at 10 uM after 48 hrs by sulforhodamine B assay relative to control; conditions: A498, 48 h, read-out: GI; procedure, shortened: as §1
[25] = test system: UACC-257; experiment: Growth inhibition of human UACC257 cells after 48 hrs by sulforhodamine B assay; conditions: UACC-257, 48 h; procedure, shortened: as §5
[26] = test system: U-251; experiment: Growth inhibition of human U251 cells after 48 hrs by sulforhodamine B assay; conditions: U-251, 48 h; procedure, shortened: as §5
[27] = test system: DU-145; experiment: Growth inhibition of human DU145 cells after 48 hrs by sulforhodamine B assay; conditions: DU-145, 48 h; procedure, shortened: as §2
[28] = test system: SK-MEL-2; experiment: Growth inhibition of human SK-MEL-2 cells after 48 hrs by sulforhodamine B assay; conditions: SK-MEL-2, 48 h; procedure, shortened: as §4
[29] = test system: HCT-15; experiment: Growth inhibition of human HCT15 cells after 48 hrs by sulforhodamine B assay; conditions: HCT-15, 48 h; procedure, shortened: as §2
[30] = test system: OVCAR-3; experiment: Growth inhibition of human OVCAR3 cells at 10 uM after 48 hrs by sulforhodamine B assay relative to control; conditions: OVCAR-3, 48 h, read-out: GI; procedure, shortened: as §3
[31] = test system: SF-268; experiment: Growth inhibition of human SF268 cells at 10 uM after 48 hrs by sulforhodamine B assay relative to control; conditions: SF-268, 48 h, read-out: GI; procedure, shortened: as §3
[32] = test system: NCI-H522; experiment: Growth inhibition of human NCI-H522 cells at 10 uM after 48 hrs by sulforhodamine B assay relative to control; conditions: NCI-H522, 48 h, read-out: GI; procedure, shortened: as §3
[33] = test system: 786-0; experiment: Growth inhibition of human 786-0 cells at 10 uM after 48 hrs by sulforhodamine B assay relative to control; conditions: 786-0, 48 h, read-out: GI; procedure, shortened: as §1

Row | SMILES | inhibition of growth at 10 µM [1] [%] | GI50 [2] [µM] | TGI [2] [µM] | inhibition of growth at 10 µM [3] [%] | inhibition of growth at 10 µM [4] [%] | GI50 [5] [µM] | GI50 [6] [µM] | inhibition of growth at 10 µM [7] [%] | GI50 [8] [µM] | inhibition of growth at 10 µM [9] [%] | inhibition of growth at 10 µM [10] [%] | inhibition of growth at 10 µM [11] [%] | GI50 [12] [µM] | inhibition of growth at 10 µM [13] [%] | GI50 [14] [µM] | GI50 [15] [µM] | inhibition of growth at 10 µM [16] [%] | GI50 [17] [µM] | inhibition of growth at 10 µM [18] [%] | inhibition of growth at 10 µM [19] [%] | also measured
1 | Cc1noc(C)c1-c1cc(O)cc(C(O)c2ccccc2)c1 (configuration not stated) | 42 | 1.02 | 72.9 | 39.6 | 66.3 | 5.95 | 31.8 | 47.3 | 7.7 | 79.1 | 67.5 | 51.6 | 3.48 | 52.9 | 23.2 | 8.41 | 37.6 | 1.94 | 57.5 | 27.9 | TGI [5]: 29.5 µM; TGI [17]: 9.7 µM; GI50 [20]: 17.2 µM; inhibition of growth at 10 µM [21]: 44.6%; GI50 [22]: 7.01 µM; GI50 [23]: 1.58 to 2.6 µM; TGI [23]: 20.3 µM; inhibition of growth at 10 µM [24]: 103%; GI50 [25]: 4.66 µM; GI50 [26]: 15 µM; GI50 [27]: 6.95 µM; GI50 [28]: 23.5 µM; GI50 [29]: 3.52 µM; inhibition of growth at 10 µM [30]: 53.3%; inhibition of growth at 10 µM [31]: 28.5%; inhibition of growth at 10 µM [32]: 77.9%; inhibition of growth at 10 µM [33]: 45.2%
2 | COc1ccccc1S(=O)(=O)Nc1ccc2c(c1)CN(C)C(=O)N2 | 50.3 | 1.2 | 70.8 | 52.4 | 66.3 | 6.3 | 10.5 | 45.9 | 3.7 | 78.5 | 56.9 | 64.7 | 2.6 | 68.6 | 6.3 | 6 | 45.3 | 2.2 | 94.7 | 40.6 | GI50 [20]: 7.9 µM; inhibition of growth at 10 µM [21]: 49.5%; GI50 [22]: 4.9 µM; GI50 [23]: 1.8 µM; TGI [23]: 6 µM; inhibition of growth at 10 µM [24]: 103%; GI50 [25]: 3.6 µM; GI50 [26]: 15.1 µM; GI50 [27]: 28.8 µM; GI50 [28]: 29.5 µM; GI50 [29]: 3.2 µM; inhibition of growth at 10 µM [30]: 67.8%; inhibition of growth at 10 µM [31]: 27.1%; inhibition of growth at 10 µM [32]: 73.9%; inhibition of growth at 10 µM [33]: 27.3%
